# Assay outcomes from PubChem.
# C8 TRAIL sens: caspase-8 TRAIL sensitization. inhibition (viability loss, TRAIL sensitization), % at 10 µM. AID 624354. NB7+C8 cells + TRAIL, ATPlite viability luminescence. 360,000 compounds, 1% hits;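 active means compounds causing at least 50% loss of cell viability in the single-dose screen, relative to plate controls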
# FLuc inhib CS: inhibits firefly luciferase, flagging false hits in luciferase inhibition screens; inhibition, % at 10 µM; ATPLite firefly luciferase biochemical luminescence, 10 min; AID 1006; P08659; 200,000 compounds, 1.5% hits;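 active means inhibition above about 50% when tested at 10 µM, limit read from the data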
# Target sequence (P08659 whole entry, looked up): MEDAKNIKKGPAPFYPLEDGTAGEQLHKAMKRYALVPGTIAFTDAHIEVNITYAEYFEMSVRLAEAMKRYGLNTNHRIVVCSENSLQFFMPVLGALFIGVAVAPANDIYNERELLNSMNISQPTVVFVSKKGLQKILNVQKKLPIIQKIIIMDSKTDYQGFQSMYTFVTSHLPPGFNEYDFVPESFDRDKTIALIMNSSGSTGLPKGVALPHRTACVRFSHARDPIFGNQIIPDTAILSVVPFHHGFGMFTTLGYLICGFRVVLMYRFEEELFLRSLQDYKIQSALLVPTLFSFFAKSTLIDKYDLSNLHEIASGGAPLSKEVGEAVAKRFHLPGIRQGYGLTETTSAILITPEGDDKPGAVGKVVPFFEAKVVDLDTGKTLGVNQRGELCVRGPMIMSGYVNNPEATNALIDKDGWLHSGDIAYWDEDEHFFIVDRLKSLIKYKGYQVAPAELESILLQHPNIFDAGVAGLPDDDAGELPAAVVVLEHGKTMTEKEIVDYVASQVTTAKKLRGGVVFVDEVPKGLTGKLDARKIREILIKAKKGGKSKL
# FLuc act counter: affects firefly luciferase, flagging false hits in luciferase stimulation screens; activation factor at 10 µM; ATPlite luciferase biochemical, luminescence, 10 min; 0 = ATP-free wells, 1 = DMSO control; 200,000 tested, under 10 active; AID 1027;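 active means luciferase activation factor, scaled between plate controls, of at least 2 with compound at 10 µM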
#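 System: luciferase plus luciferin reagent, cell-free; medium: PBS as buffer for the ATP substrate; dosing: test compounds dosed from 2 mM stocks in 100% DMSO; timing: 10 min post-reagent at room temperature; measured by: luminescence measurement of luciferase light output; evaluation: luciferase activation, seen as luminescence increase over controls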
# HSP90 inh: blocks HSP90-mediated luciferase refolding in reticulocyte lysate; Rabbit reticulocyte lysate, luciferase refolding luminescence, 3 h; inhibition, % at 5.6 µM; 290,000 compounds, 0.91% hits; AID 1789;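 active means inhibition above the screen-wide mean plus 3 SD, computed separately per campaign, cut at about 16% in these data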;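 further: 0% = DMSO wells and 100% = 60 µM geldanamycin wells; inhibitors lower the luminescence because luciferase stays unfolded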
# STAT3 blocker: inhibitors of IL-6 induced STAT3 signaling; 190,000 compounds, 0.89% hits; U3A cells, IL-6 STAT3-luciferase reporter, luminescence; host cell line lacks STAT1; AID 862; inhibition, % at 5.5 µM;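 active means inhibition above the mean inhibition across all screened compounds plus 3 SD, cut at about 44% in these data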;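 further: 0% = DMSO only wells and 100% = 100 µM nifuroxazide control wells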
# PPC-1+TRAIL kill: compounds killing PPC-1 cancer cells with TRAIL present (potentiator screen, no TRAIL-free arm); cell killing (% activity), % at 4 µM or 5 µM; AID 1443; PPC-1 cells + TRAIL, ATPLite viability luminescence; 220,000 compounds, 0.41% hits;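 active means cell killing above 50% in the first pass at 4 µM, then a duplicate retest at 5 µM averaging 50% or more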;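 further: plate controls were cells with TRAIL plus DMSO for no effect and medium-only wells lacking cells for full effect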
# * marks the source's active call; other numbers are inactive results; x = no result shown. Sampled rows, rich in hits. Any-hit rate of the full collection: about 2.2%.
SMILES,C8 TRAIL sens,FLuc inhib CS,FLuc act counter,HSP90 inh,STAT3 blocker,PPC-1+TRAIL kill
Nc1nc(NCCN2CCOCC2)nc(NCc2ccccc2)c1[N+](=O)[O-],-5.5,x,x,7.0,x,-1.8
COc1ccc(C(=O)NCCNc2ccccc2[N+](=O)[O-])cc1,37.8,61.6*,0.4,0.4,11.9,47.8
O=C(c1ccc2c3c(cccc13)CC2)C1CCCN(Cc2ccncc2)C1 (configuration not stated),7.7,-4.7,1,-4.8,34.5,15.8
Cc1nc2ccccc2cc1C(=O)N/N=C/c1cccc([N+](=O)[O-])c1,0.4,-5.1,1.1,-0.8,0.5,20.2
Cc1cccc(Nc2nc(N)nc(CCl)n2)c1,90.4*,x,x,12.0,x,14.5
COc1ccccc1C(=O)Nc1cc(C)c(OCC(=O)N2CCOCC2)c(C)c1,6.7,x,x,2.2,x,x
Cc1ccc(C(=O)NCC(=O)Nc2ccc3c(c2)OCCO3)cc1,13.8,x,x,x,x,x
CCOC(=O)c1ccc(N/C=C/C(=O)c2ccc(OC)c(OC)c2)cc1,18.1,-4.3,1,0.2,9.0,8.2
CCCN1C(=O)/C(=C/c2ccccc2OCc2ccc(C(=O)O)cc2)NC1=S,1.4,72.1*,0.3,-1.2,3.5,14.9
COc1cccc(-c2cnc(C(O)c3c(C)cccc3C)[nH]2)c1 (configuration not stated),-17.2,x,x,x,x,x
O=C(C#Cc1ccccc1)c1ccc([N+](=O)[O-])cc1,19.7,-4.6,1,4.4,15.3,-16.2
CC1(C)N=C(N)N=C(N)N1c1ccc(OCCCOc2ccccc2)c(Cl)c1,71.4*,x,x,-0.9,x,41.1
O=C(Oc1ccccc1N1C(=O)C2CC=CCC2C1=O)c1ccc(Br)cc1 (configuration not stated),-8.8,-2.4,1,-3.9,-6.7,7.1
Cc1cccnc1NC(=O)Cn1nc(-c2ccccc2)oc1=S,25.1,-3.7,1,-3.8,5.8,63.8*
CCn1c(C)cc(C(=O)COC(=O)c2ccccc2[N+](=O)[O-])c1C,93.2*,x,x,x,x,x
O=C(CC1NCCNC1=O)Nc1cccc([N+](=O)[O-])c1 (configuration not stated),-5.5,-4.0,1,3.2,5.6,-20.1
CCOC(=O)c1nn(-c2ccc(C)cc2)cc1O,27.9,58.8*,0.4,6.3,19.2,13.3
Cc1cc(O)c(/C=N/Nc2ccc(Cl)cc2)c(=O)o1,-0.6,89.2*,0.1,0.2,18.7,-4.1
Cc1cccc(N2CCN(C(=O)C3CCN(S(=O)(=O)c4c(C)noc4C)CC3)CC2)c1C,0.4,x,x,-3.0,x,x
CN1CCN(c2ccccc2NC(=O)c2ccc([N+](=O)[O-])o2)CC1,60.5*,x,x,-3.7,x,x
O=c1c2ccccc2oc2cc(C#CC3(O)CCCCC3)ccc12,79.0*,x,x,x,x,x
CCN1CCN(CCCNC(=O)c2ccc3c(c2)NC(=O)/C(=C\c2cccc(C)c2)S3)CC1,70.5*,x,x,-2.6,x,x
Cc1ccc(S(=O)(=O)/N=C2\C=C(Nc3ccc(O)cc3)C(=O)c3ccccc32)cc1,92.5*,x,x,x,x,x
O=C(OCC(=O)c1ccc(Cl)s1)c1ccccn1,1.7,57.1*,0.4,-1.0,5.7,-5.2
O=C(OCC(=O)c1ccc(Cl)s1)c1cnccn1,-12.7,x,x,-0.8,x,x
SMILES,C8 TRAIL sens,FLuc inhib CS,FLuc act counter,HSP90 inh,STAT3 blocker,PPC-1+TRAIL kill
CC(C)(C)OC(=O)N/N=C\c1cccnc1,48.6,77.6*,0.2,0.4,3.7,42.3
Cc1ccnc(NC(=O)Nc2ccc(F)cc2)c1,13.8,44.9,0.6,-1.0,6.9,33.0
CC1Sc2ccc(S(=O)(=O)CCC(=O)NCc3ccc(Cl)cc3)cc2NC1=O (configuration not stated),7.1,x,x,1.1,x,x
COC(=O)Cc1c(C)nc2nc(-c3ccc(C)cc3)[nH]n2c1=O,27.0,50.0*,0.5,5.9,8.7,5.0
COc1cccc(NC(=O)Nc2nc(-c3ccc(OC)c(OC)c3)cs2)c1,96.7*,x,x,1.6,x,x
Cc1cccc(/C=C/c2nc3ccccc3c(=O)[nH]2)c1,55.0*,67.8*,0.3,-2.2,39.0,40.7
CCC(CC)C(C(=O)NCc1ccccc1)N(C)Cc1ccc(Cl)c(Cl)c1 (configuration not stated),-21.6,x,x,x,x,x
Cc1cccc(-n2ncc3c(N4CCC(C)CC4)ncnc32)c1,50.1*,44.2,0.6,-0.8,34.2,21.7
COc1ccc(C2=NN(C(=O)COC(=O)c3ccc(S(C)(=O)=O)c([N+](=O)[O-])c3)C(c3ccco3)C2)cc1 (configuration not stated),90.2*,x,x,x,x,x
Cc1cc(C(=O)Nc2sc3c(c2C#N)CCCC3)no1,51.8*,83.7*,0.2,5.0,3.5,20.5
Cc1ccc(/C=N/c2sc3c(c2C#N)CCC3)o1,2.3,74.1*,0.3,1.5,17.4,27.5
CN(C)c1ccc(CC(=O)N2CCCC(c3cc(C(=O)Nc4ccc(F)c(Cl)c4)no3)C2)cc1 (configuration not stated),16.5,x,x,x,x,x
O=Cc1ccc(O)c2ncccc12,56.5*,x,x,5.7,x,12.5
Cc1nn(Cc2noc(C(=O)NCc3ccccn3)n2)c(C)c1Br,4.0,x,x,-4.4,x,x
COc1ccccc1-n1cc(C(=O)NCC(=O)N2CCN(c3ccccc3)CC2)c2ccccc2c1=O,32.4,69.9*,0.3,-1.1,2.4,39.6
CC(C)COc1ccc(/C=C2/Sc3ccccc3C2=O)cc1,23.0,57.3*,0.4,-1.8,-22.2,9.4
Cc1ccc(C(=O)/C=C/c2ccc(F)cc2)o1,3.6,84.8*,0.2,-2.0,1.5,4.9
CCOC(=O)CN1C(=O)SC(CC(=O)Nc2nccs2)C1=O (configuration not stated),59.7*,-3.1,1,2.8,3.8,11.2
Cc1ccc(Nc2nc(CSc3nnc(-c4ccccc4)n3C)cs2)cc1,50.1*,85.8*,0.1,0.1,-4.9,45.1
Cc1cc(/C=C2/NC(=O)NC2=O)c(C)n1-c1ccccn1,1.0,49.3,0.5,3.8,8.7,29.4
O=C(O)c1cccc(N/N=C/c2cccnc2)c1,-2.3,1.5,1,15.0,37.7,4.8
O=C(NC(=S)N1CCc2ccccc21)c1ccccc1,50.7*,51.9*,0.5,2.4,-11.6,8.4
O=C(c1ccc(Br)o1)N1CCN(c2ccc3nnc(-c4ccc(F)cc4)n3n2)CC1,-13.8,-6.4,1.1,1.1,9.9,15.9
COc1cccc(C(=O)Nc2nnc(-c3cccs3)s2)c1,9.9,10.3,0.9,-1.9,57.9*,43.7
Cc1ccccc1CNC(=O)c1ccccc1C(=O)O,10.5,-0.8,1,16.2*,2.3,0.2
Nc1nc2ccc(-c3nc4ccccc4o3)cc2s1,28.4,58.4*,0.4,-3.5,20.0,41.5
O=C(CNC(=O)C1COc2ccccc2O1)N/N=C\c1ccc(Cl)cc1 (configuration not stated),-21.5,x,x,1.5,x,3.9
CC(C)Oc1cccc(C(=O)NC(=S)Nc2cccnc2)c1,13.0,34.4,0.7,0.1,-3.3,-16.9
